Results reported in ChEMBL document CHEMBL1124737, “Synthesis and alpha 2-adrenoceptor effects of substituted catecholimidazoline and catecholimidazole analogues in human platelets” (J Med Chem, 1990).

Key:
Homo sapiens [1] = species on record: Homo sapiens; assay: Inhibition potency against primary wave responses to epinephrine; format: functional, organism-based; conditions: read-out: pA2 (converted)
Homo sapiens [2] = species on record: Homo sapiens; assay: Log concentration that produces maximum response against epinephrine-induced platelet aggregation; format: functional, organism-based
Homo sapiens [3] = species on record: Homo sapiens; assay: Stimulatory activity against serotonin secretion (SEC).; format: functional, organism-based
Homo sapiens [4] = species on record: Homo sapiens; assay: Inhibition of AA+phentolamine by the compound in response of AGG; format: functional, organism-based
Procedure, shortened: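 Citrated platelet-rich plasma from medication-free human volunteers was read by Born turbidometric aggregometry. Phentolamine (1 μM) was added 1 min before the drug and 2 min before arachidonic acid, used at the minimum concentration giving maximal aggregation. IC50 was taken from the maximal change in light transmittance after 4 min, read from percent inhibition versus log concentration plots. Data are from 3–5 preparations.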

Homo sapiens [5] = species on record: Homo sapiens; assay: Inhibition of ADP by the compound in response of AGG; format: functional, organism-based
Procedure, shortened: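 The drug was added 1 min before ADP, used at the minimum concentration giving maximal aggregation, in citrated human platelet-rich plasma from medication-free donors. Born turbidometric aggregometry was used. IC50 came from the maximal change in light transmittance after 6 min, using percent inhibition versus log concentration plots. Data are from 3–5 preparations.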

Homo sapiens [6] = species on record: Homo sapiens; assay: Inhibition of Arachidonic acid by the compound in response of AGG; format: functional, organism-based
Procedure, shortened: (§1)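 Human platelet-rich plasma from medication-free volunteers, citrate anticoagulated (9:1). Inducer at the minimum concentration giving maximal aggregation. Inhibitor added 1 min before inducer. Turbidometric (Born) aggregation read as the maximal change in light-transmittance amplitude after 4 min. U46619 runs include 1 mM aspirin. IC50 taken from percent inhibition vs log concentration plots; 3–5 preparations.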

Homo sapiens [7] = species on record: Homo sapiens; assay: Inhibition of U-46,619 by the compound in response of AGG; format: functional, organism-based; procedure, shortened: as §1
Homo sapiens [8] = species on record: Homo sapiens; assay: Inhibition of U-46,619 + phentolamine by the compound in response of AGG; format: functional, organism-based
Procedure, shortened: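 Human citrated platelet-rich plasma was incubated with 1 mM aspirin. Phentolamine (1 μM) was added 1 min before the drug and 2 min before U46619, used at the minimal maximally-aggregating concentration. Turbidometric aggregation was followed, and IC50 was based on the maximal transmittance change at 4 min, from percent inhibition versus log concentration plots. Data are from 3–5 preparations.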

[9] = target: Serotonin (5-HT) receptor; assay: Inhibition of AA+phentolamine by the compound in response of SEC; format: functional, Homo sapiens
Procedure, shortened: (§2)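 Phentolamine 1 μM added 1 min before the test drug and 2 min before the inducer (AA or U46619, at minimum maximally effective concentration). Aspirin 1 mM in U46619 runs. Secretion read as radioactivity release. IC50 from percent inhibition vs log concentration; 3–5 preparations.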

[10] = target: Serotonin (5-HT) receptor; assay: Inhibition of ADP by the compound in response of SEC; format: functional, Homo sapiens
Procedure, shortened: (§3)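 Inducer at the minimum concentration giving maximal aggregation; inhibitor added 1 min before it. Dense-granule secretion measured as release of radioactivity. U46619 runs include 1 mM aspirin. IC50 from percent inhibition vs log concentration; 3–5 preparations.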

[11] = target: Serotonin (5-HT) receptor; assay: Inhibition of Arachidonic acid by the compound in response of SEC; format: functional, Homo sapiens; procedure, shortened: as §3
[12] = target: Serotonin (5-HT) receptor; assay: Inhibition of U-46,619 by the compound in response of SEC; format: functional, Homo sapiens; procedure, shortened: as §3
[13] = target: Serotonin (5-HT) receptor; assay: Inhibition of U-46,619 + phentolamine by the compound in response of SEC; format: functional, Homo sapiens; procedure, shortened: as §2
Homo sapiens [14] = species on record: Homo sapiens; assay: Effective concentration for primary wave aggregation was determined; format: functional, organism-based
Procedure, shortened: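 Citrated (9:1) platelet-rich plasma from medication-free human donors. Compound given alone to platelets preincubated 1 min with 1 mM aspirin. Born turbidometric aggregation, maximal change in light transmittance amplitude. EC50 taken from individual plots of percent response versus log concentration. Values in parentheses give number of experiments.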

Homo sapiens [15] = species on record: Homo sapiens; assay: Effective concentration for secondary wave aggregation was determined; format: functional, organism-based
Homo sapiens [16] = species on record: Homo sapiens; assay: Log concentration that produces maximum response against epinephrine-induced platelet aggregation (primary wave AGG); format: functional, organism-based
Homo sapiens [17] = species on record: Homo sapiens; assay: Inhibitory concentration of compound against primary aggregation of induced by R-8; format: functional, organism-based

## Oc1ccc(C[C@H]2CNC=N2)cc1O
Homo sapiens [1]
  Kb: 3.24 µM

## Oc1ccc(C(O)c2ncc[nH]2)cc1O (configuration not stated)
Homo sapiens [2]
  EC50: 38.9 µM

## Cl.Oc1ccc(Cc2ncc[nH]2)cc1O
Homo sapiens [3]
  IC50: 36.3 µM
Homo sapiens [4]
  IC50: 145 µM
Homo sapiens [5]
  IC50: 263 µM
Homo sapiens [6]
  IC50: 661 µM
Homo sapiens [7]
  IC50: 1620 µM
Homo sapiens [8]
  IC50: 741 µM
[9]
  Log IC50: -3.79
[10]
  Log IC50: -3.46
[11]
  Log IC50: -3.18
[12]
  Log IC50: -2.81
[13]
  Log IC50: -3.09

## Oc1ccc(C[C@@H]2CNC=N2)cc1O
Homo sapiens [14]
  EC50: 5.03 µM
Homo sapiens [15]
  EC50: 4.89 µM
Homo sapiens [16]
  EC50: 5.13 µM

## COC(=O)[C@@H]1[C@H]2C[C@H]3c4[nH]c5ccccc5c4CCN3C[C@@H]2CC[C@@H]1O [YOHIMBINE]
Homo sapiens [17]
  IC50: 1.1 µM
